Measured values: ChEMBL document CHEMBL2034867, “S-Farnesyl-Thiopropionic Acid (FTPA) Triazoles as Potent Inhibitors of Isoprenylcysteine Carboxyl Methyltransferase” (ACS Med Chem Lett, 2012)
Calls of active or inactive are those of the source. The calls are words filed in the database; no cut-off is given here.

Columns and labels:
[1] = target: T1, Protein-S-isoprenylcysteine O-methyltransferase (Homo sapiens, UniProt O60725); experiment: Specific activity at ICMT at 10 uM relative to AFC
Procedure, shortened: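 Single-point vapor diffusion assay at 10 μM inhibitor. Icmt specific activity is expressed as percent of the no-inhibitor AFC control.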

[2] = target: T1, Protein-S-isoprenylcysteine O-methyltransferase; experiment: Inhibition of ICMT in cell free system
MEF [3] = experiment: Cytotoxicity against icmt-double mutant MEF cells after 5 days by MTT assay; format: cell-based; conditions: Mus musculus, 120 h
Procedure, shortened: (§1)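 MEFs from Icmt+/+ or Icmt–/– animals were seeded at 1000 cells/well in DMEM with 10% FBS for 24 h. Medium was then changed to DMEM with 5% FBS containing compound at various concentrations, or 0.1% DMSO. After 5 days, MTT (5 mg/mL) was added for 4 h at 37 °C. Medium was removed, formazan dissolved in DMSO, and absorbance read at 590 nm.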

MEF [4] = experiment: Cytotoxicity against icmt-positive MEF cells after 5 days by MTT assay; format: functional, cell-based; conditions: Mus musculus, 120 h; procedure, shortened: as §1
[5] = target: T1, Protein-S-isoprenylcysteine O-methyltransferase; experiment: Inhibition of Icmt-mediated GFP-K-Ras membrane localization in human Jurkat T cells at 10 uM after 24 hrs by fluorescent microscopic analysis; format: cell-based
Procedure, shortened: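 Jurkat T cells (E6.1) were transfected with GFP-K-Ras and treated for 24 h with compound, vehicle, or 25 μM simvastatin. Cells were placed on poly-L-lysine-coated coverslips (100 μg/mL) and fixed in 3.7% formaldehyde for 10 min. GFP localization was scored by fluorescence microscopy in random fields of 100 cells as normal membrane, partial mislocalization or complete mislocalization.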

[6] = Cytotoxicity against human PA-TU-8902 cells after 5 days by MTT assay; format: functional, cell-based; conditions: PaTu 8902, 120 h

T1 sequence (O60725 whole entry, the tested form may be a part): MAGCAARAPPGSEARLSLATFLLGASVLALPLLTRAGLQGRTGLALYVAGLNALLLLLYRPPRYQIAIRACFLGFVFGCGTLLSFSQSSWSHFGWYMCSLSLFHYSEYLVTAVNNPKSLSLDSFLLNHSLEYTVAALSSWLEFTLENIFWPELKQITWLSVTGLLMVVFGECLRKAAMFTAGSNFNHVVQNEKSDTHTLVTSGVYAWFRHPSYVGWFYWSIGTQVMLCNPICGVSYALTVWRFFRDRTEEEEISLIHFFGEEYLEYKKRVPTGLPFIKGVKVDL

| SMILES | Activity [1] [%] | also measured |
| --- | --- | --- |
| COC(=O)CCSC/C=C(\C)CCn1cc(-c2ccc(C(C)(C)C)cc2)nn1 | 84 | – |
| CCCCCCCCCCc1cn(CC/C(C)=C/CSCCC(=O)OC)nn1 | 67 | – |
| COC(=O)CCSC/C=C(\C)CCn1cc(COc2ccccc2)nn1 | 89 | – |
| COC(=O)CCSC/C=C(\C)CCn1cc(-c2ccc(OC)cc2)nn1 | 91 | – |
| COC(=O)CCSC/C=C(\C)CCn1cc(CCOC2CCCCO2)nn1 (centres undefined) | 80 | – |
| COC(=O)CCSC/C=C(\C)CCn1cc(CCc2cccc(-c3ccccc3)c2)nn1 | 65 | IC50 (MEF [3]): > 100 µM; IC50 (MEF [4]): 55 µM; IC50 [2]: 29 µM |
| COC(=O)CCSC/C=C(\C)CCn1cc(-c2cccc3ccccc23)nn1 | 82 | IC50 (MEF [3]): > 100 µM; IC50 (MEF [4]): 96 µM |
| C/C(=C\CSCCC(=O)O)CCn1cc(-c2ccsc2)nn1 | 80 | – |
| COC(=O)CCSC/C=C(\C)CCn1cc(COc2ccc(-c3ccccc3)cc2)nn1 | 67 | – |
| COC(=O)CCSC/C=C(\C)CCn1cc(CCc2ccc(-c3cccc(C#N)c3)cc2)nn1 | 30 | – |
| C/C(=C\CSCCC(=O)O)CCn1cc(COc2ccc(-c3ccccc3)cc2)nn1 | 75 | – |
| C/C(=C\CSCCC(=O)O)CCn1cc(CCc2ccc(-c3cccc(C#N)c3)cc2)nn1 | 74 | – |
| C/C(=C\CSCCC(=O)O)CCn1cc(-c2ccccc2)nn1 | 88 | – |
| COC(=O)CCSC/C=C(\C)CCn1cc(-c2ccccc2)nn1 | 89 | – |
| CC(C)=CCC/C(C)=C/CC/C(C)=C/CSc1ccccc1C(=O)O [SALIRASIB] | – | IC50 [2]: 25.5 µM |
| COC(=O)CCSC/C=C(\C)CCn1cc(CCc2ccc(-c3cccs3)cc2)nn1 | 57 | – |
| COC(=O)CCSC/C=C(\C)CCn1cc(-c2ccsc2)nn1 | 82 | – |
| C/C(=C\CSCCC(=O)O)CCn1cc(-c2cccc3ccccc23)nn1 | 77 | – |
| C/C(=C\CSCCC(=O)O)CCn1cc(-c2ccc(C(C)(C)C)cc2)nn1 | 88 | – |
| COc1ccc(-c2cn(CC/C(C)=C/CSCCC(=O)O)nn2)cc1 | 87 | – |
| COC(=O)CCSC/C=C(\C)CCn1cc(CCc2ccccc2-c2ccccc2)nn1 | 74 | – |
| CC(C)=CC/C(=C\CSC[C@H](NC(=O)c1ccccc1Oc1ccccc1)C(=O)O)CCc1ccc(-c2ccccc2)cc1 | – | IC50 [2]: 2.5 µM |
| C/C(=C\CSCCC(=O)O)CCn1cc(CCc2ccc(-c3ccc(F)cc3)cc2)nn1 | 42 | – |
| C/C(=C\CSCCC(=O)O)CCn1cc(CCc2ccc(-c3ccccc3)cc2)nn1 | 43 | – |
| COC(=O)CCSC/C=C(\C)CCn1cc(CCc2ccc(-c3ccc(F)cc3)cc2)nn1 | 28 | – |
| C/C(=C\CSCCC(=O)O)CCn1cc(CCc2cccc(-c3ccccc3)c2)nn1 | 74 | – |
| C/C(=C\CSCCC(=O)O)CCn1cc(CCc2ccc(-c3cccs3)cc2)nn1 | 63 | – |
| COC(=O)CCSC/C=C(\C)CCn1cc(CCc2ccc(-c3ccc(-c4ccccc4)cc3)cc2)nn1 | 79 | – |
| COC(=O)CCSC/C=C(\C)CCn1cc(Cc2ccccc2)nn1 | 80 | – |
| COC(=O)CCSC/C=C(\C)CCn1cc(CCc2ccc(-c3ccccc3)cc2)nn1 | 14 | IC50 (MEF [3]): > 100 µM; IC50 (MEF [4]): 33 µM; IC50 [2]: 0.8 µM; inhibition [5]: Active; IC50 [6]: 8 µM |

Now from value to compound, other results behind:

| Activity [1] [%] | SMILES | also measured |
| --- | --- | --- |
| 90 | CC(C)=CCC/C(C)=C/CCc1cn(CCCC(=O)O)nn1 | – |
| 90 | C/C(=C\CSCCC(=O)O)CCn1cc(CCOC2CCCCO2)nn1 (centres undefined) | IC50 [2]: > 100 µM |
| 75 | CC(C)=CCC/C(C)=C/CCc1cn(CCC(=O)O)nn1 | – |
| 89 | C/C(=C\CSCCC(=O)O)CCn1cc(COc2ccccc2)nn1 | – |
| 69 | COC(=O)CCSC/C=C(\C)CCn1cc(CCc2ccccc2)nn1 | IC50 [2]: 41 µM |
| 53 | CC(C)=CCC/C(C)=C/CC/C(C)=C/Cc1cn(CCC(=O)O)nn1 | – |
| 65 | CC(C)=CCC/C(C)=C/CC/C(C)=C/Cc1cn(CC(=O)O)nn1 | – |
| 83 | CC(C)=CCC/C(C)=C/CC/C(C)=C/Cc1cn(CCCC(=O)O)nn1 | – |
| 69 | CC(C)=CCC/C(C)=C/CC/C(C)=C/CCc1cn(CCC(=O)O)nn1 | – |
| 59 | COC(=O)CCSC/C=C(\C)CCn1cc(CC/C=C(\C)CCC=C(C)C)nn1 | – |
| 77 | COC(=O)CCSC/C=C(\C)CCn1cc(CCC(C)C)nn1 | – |
| 75 | C/C(=C\CSCCC(=O)O)CCn1cc(CCc2ccccc2)nn1 | – |
| 82 | C/C(=C\CSCCC(=O)O)CCn1cc(Cc2ccccc2)nn1 | – |
| 73 | CC(C)=CCC/C(C)=C/CC/C(C)=C/Cc1cn(CCCCC(=O)O)nn1 | – |
| 76 | CCCCCc1cn(CC/C(C)=C/CSCCC(=O)OC)nn1 | – |
| 72 | C/C(=C\CSCCC(=O)O)CCn1cc(CCC(C)C)nn1 | – |
| 77 | CCCCCc1cn(CC/C(C)=C/CSCCC(=O)O)nn1 | – |
